Experimental data published in ChEMBL document CHEMBL3045729, “Anti-tobacco mosaic virus (TMV) triterpenoid saponins from the leaves of Ilex oblonga” (J Agric Food Chem, 2007).
In brackets after ≈: the same amount, converted by molar mass.

Legend:
[1] = test system: Tobacco mosaic virus; experiment: Antiviral activity against Tobacco mosaic virus (TMV) inoculated in Nicotiana tabacum cv. K326 leaves assessed as inhibition of virus multiplication at 0.2 mg/ml at 25 degC measured after 48 hr by indirect ELISA/leaf-disk method; assay type: functional
How it was run: (§1)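 N. tabacum cv. K326 leaves mechanically inoculated with TMV at 10 µg/mL. After 7 h, 10-mm disks were floated on compound solutions (DMSO, diluted with water) for 48 h at 25 ± 1 °C. Solvent-only and healthy-leaf disks were controls; six repetitions. Ground disks were assayed by indirect ELISA (OD405) against an in-plate TMV standard curve. Inhibition was calculated relative to the solvent control.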

[2] = test system: Tobacco mosaic virus; experiment: Antiviral activity against Tobacco mosaic virus (TMV) inoculated in Nicotiana tabacum cv. K326 leaves assessed as inhibition of virus multiplication at 0.05 mg/ml at 25 degC measured after 48 hr by indirect ELISA/leaf-disk method; assay type: functional; how it was run: as §1
[3] = test system: Tobacco mosaic virus; experiment: Antiviral activity against Tobacco mosaic virus (TMV) inoculated in Nicotiana tabacum cv. K326 leaves assessed as inhibition of virus multiplication at 0.4 mg/ml at 25 degC measured after 48 hr by indirect ELISA/leaf-disk method; assay type: functional; how it was run: as §1
[4] = test system: Tobacco mosaic virus; experiment: Antiviral activity against Tobacco mosaic virus (TMV) inoculated in Nicotiana tabacum cv. K326 leaves assessed as inhibition of virus multiplication at 0.025 mg/ml at 25 degC measured after 48 hr by indirect ELISA/leaf-disk method; assay type: functional; how it was run: as §1
[5] = test system: Tobacco mosaic virus; experiment: Antiviral activity against Tobacco mosaic virus (TMV) inoculated in Nicotiana tabacum cv. K326 leaves assessed as inhibition of virus multiplication at 25 degC measured after 48 hr by indirect ELISA/leaf-disk method; assay type: functional, organism-based; how it was run: as §1
[6] = test system: Tobacco mosaic virus; experiment: Antiviral activity against Tobacco mosaic virus (TMV) inoculated in Nicotiana tabacum cv. K326 leaves assessed as inhibition of virus multiplication at 0.1 mg/ml at 25 degC measured after 48 hr by indirect ELISA/leaf-disk method; assay type: functional; how it was run: as §1

Compound	inhibition at 200 µg/mL [1] [%]	inhibition at 50 µg/mL [2] [%]	inhibition at 400 µg/mL [3] [%]	inhibition at 25 µg/mL [4] [%]	EC50 [5] [µg/mL]	inhibition at 100 µg/mL [6] [%]
C[C@@H]1CC[C@]2(C(=O)O[C@@H]3O[C@H](CO)[C@@H](O)[C@H](O)[C@H]3O)CC[C@]3(C)C(=CC[C@@H]4[C@@]5(C)C[C@@H](O)[C@H](O)[C@@](C)(CO)[C@@H]5CC[C@]43C)[C@@H]2[C@]1(C)O [NIGAICHIGOSIDE F1]	24.9	–	–	–	–	–
CC1(C)CC[C@]2(C(=O)O[C@@H]3O[C@H](CO)[C@@H](O)[C@H](O)[C@H]3O)CC[C@]3(C)C(=CC[C@@H]4[C@@]5(C)CC[C@H](O[C@@H]6OC[C@@H](O)[C@H](O)[C@H]6O)C(C)(C)[C@@H]5CC[C@]43C)[C@@H]2[C@@H]1O [OBLONGANOSIDE K]	85.7	31.4	88.5	13.1	76 (≈ 99.1 µM)	63.9
C[C@@H]1CC[C@]2(C(=O)O[C@@H]3O[C@H](CO)[C@@H](O)[C@H](O)[C@H]3O)CC[C@]3(C)C(=CC[C@@H]4[C@@]5(C)CC[C@H](O)C(C)(C)[C@@H]5CC[C@]43C)[C@@H]2[C@]1(C)O	27	–	–	–	–	–
CC1(C)[C@@H](O[C@@H]2OC[C@@H](O)[C@H](O)[C@H]2O)CC[C@]2(C)[C@H]3CC=C4[C@@H]5C[C@](C)(CO)CC[C@]5(C(=O)O[C@@H]5O[C@H](CO)[C@@H](O)[C@H](O)[C@H]5O)CC[C@@]4(C)[C@]3(C)CC[C@@H]12 [OBLONGANOSIDE L]	46.9	–	–	–	–	–
CC1(C)CC[C@]2(C(=O)O[C@@H]3O[C@H](CO)[C@@H](O)[C@H](O)[C@H]3O)CC[C@]3(C)C(=CC[C@@H]4[C@@]5(C)CC[C@H](O)C(C)(C)[C@@H]5CC[C@]43C)[C@@H]2[C@@H]1O	84.5	25.3	89.2	7.6	80 (≈ 126 µM)	65.7
C[C@@H]1CC[C@]2(C(=O)O[C@@H]3O[C@H](CO)[C@@H](O)[C@H](O)[C@H]3O)CC[C@]3(C)C(=CC[C@@H]4[C@@]5(C)CC[C@H](O[C@@H]6OC[C@@H](O)[C@H](O)[C@H]6O)[C@@](C)(CO)[C@@H]5CC[C@]43C)[C@@H]2[C@]1(C)O [OBLONGANOSIDE I]	31.7	–	–	–	–	–
C[C@@H]1CC[C@]2(C(=O)O[C@@H]3O[C@H](CO)[C@@H](O)[C@H](O)[C@H]3O)CC[C@]3(C)C(=CC[C@@H]4[C@@]5(C)CC[C@@H]6O[C@H](CO)OC[C@@]6(C)[C@@H]5CC[C@]43C)[C@@H]2[C@]1(C)O [OBLONGANOSIDE J]	28.1	–	–	–	–	–
C[C@@H]1CC[C@]2(C(=O)O[C@@H]3O[C@H](CO)[C@@H](O)[C@H](O)[C@H]3O)CC[C@]3(C)C(=CC[C@@H]4[C@@]5(C)CC[C@H](O)[C@@](C)(CO)[C@@H]5CC[C@]43C)[C@@H]2[C@]1(C)O [PEDUNCULOSIDE]	41.5	–	–	–	–	–
C[C@@H]1CC[C@]2(C(=O)O[C@@H]3O[C@H](CO)[C@@H](O)[C@H](O)[C@H]3O)CC[C@]3(C)C(=CC[C@@H]4[C@@]5(C)CC[C@H](O[C@@H]6OC[C@@H](O)[C@H](O)[C@H]6O)C(C)(C)[C@@H]5CC[C@]43C)[C@@H]2[C@]1(C)O [OBLONGANOSIDE H]	37.4	–	–	–	–	–
CC1(C)CC[C@]2(C(=O)O[C@@H]3O[C@H](CO)[C@@H](O)[C@H](O)[C@H]3O)CC[C@]3(C)C(=CC[C@@H]4[C@@]5(C)CC[C@H](O[C@@H]6OC[C@@H](O)[C@H](O)[C@H]6O)[C@@](C)(CO)[C@@H]5CC[C@]43C)[C@@H]2[C@@H]1O [OBLONGANOSIDE M]	78.5	32.7	85.3	5.2	85 (≈ 109 µM)	61.5
